# Results: paper PMC9701462 (Hepatology Communications, 2022)
# What was measured:
# Format in all cases: in vivo, human
# [1] = system: subjects with presumed F2/F3 NASH; assay: Phase 2a safety and tolerability; details: 28 days
# Procedure, shortened: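 Single-blind (subjects only), 2:1 randomized, placebo-controlled, at 10 US sites. Dosing was oral, once daily in the morning, fasted, for 28 days, as 75-mg soft-gelatin capsules. AEs, SAEs, labs (chemistry, hematology, coagulation, urinalysis), ECG, vitals and physical exams were recorded at screening, at Day 1 pre-dose baseline, then weekly for 4 weeks. Results are given as counts and percentages of the safety set per group.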
# [2] = Whole-blood pharmacokinetics; details: subjects with F2/F3 NASH, derived from CL/F and Vc/F estimates
# Procedure, shortened: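 Whole-blood samples were taken on Day 1 and Day 28 of once-daily oral dosing and assayed for parent drug and primary metabolites. Population PK used nonlinear mixed-effects modeling with first-order conditional estimation with interaction. Model choice used −2LL, AIC/BIC, %RSE and residual/VPC diagnostics; predictions ran to 816 h. CIs came from jackknife bootstrap (500 runs). Half-life was derived from CL/F and Vc/F estimates.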
# [3] = system: subjects with presumed F2/F3 NASH; assay: Serum liver enzymes ALT and AST, Phase 2a exploratory efficacy; details: for ALT, Mean: serum
# Procedure, shortened: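 Serum ALT and AST are exploratory efficacy endpoints, taken as absolute and percent change from baseline. Sampling was at Day 1 before dosing, during 28 days of once-daily fasted oral dosing, and after a 14-day off-drug observation period. Analysis used repeated-measures ANOVA/ANCOVA with Bonferroni correction, or Friedman/Savage nonparametric ANOVA when data were non-normal or sparse.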
# [4] = system: subjects with presumed F2/F3 NASH; assay: Collagen biomarkers; details: for Pro-C3, Mean: plasma
# Procedure, shortened: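 Adults with presumed F2/F3 NASH were randomized 2:1 to oral active or matching placebo, given as 75-mg soft-gelatin capsules once daily in the morning, fasted, for 28 days. Collagen turnover markers were sampled at baseline (Day 1, pre-dose), after 28 days of dosing, and at end of study after a 14-day observation period. Values are summarized as mean, SD, median and range.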
# [5] = 75 mg QD oral x 28 days, Day 1 (baseline, before dosing), N = 15
# [6] = 75 mg QD oral x 28 days, Day 14, N = 15
# [7] = 75 mg QD oral x 28 days, Day 28, N = 15
# [8] = 75 mg QD oral x 28 days, Day 42 (after 14-day observation period), N = 15
# [9] = 225 mg QD oral x 28 days, Day 1 (baseline, before dosing), N = 16
# [10] = 225 mg QD oral x 28 days, Day 14, N = 16
# [11] = 225 mg QD oral x 28 days, Day 28, N = 16
# [12] = 225 mg QD oral x 28 days, Day 42 (after 14-day observation period), N = 16
# [13] = 75 mg QD oral x 28 days, Day 1 (baseline, before dosing), N = 14
# [14] = 75 mg QD oral x 28 days, Day 14, N = 14
# [15] = 75 mg QD oral x 28 days, Day 28, N = 14
# [16] = 75 mg QD oral x 28 days, Day 42 (after 14-day observation period), N = 14
# [17] = 225 mg QD oral x 28 days, Day 1 (baseline, before dosing), N = 15
# [18] = 225 mg QD oral x 28 days, Day 14, N = 15
# [19] = 225 mg QD oral x 28 days, Day 28, N = 15
substance,measurement,setting,value
Rencofilstat [RCF],Subjects with any TEAE,"[1]; 75 mg QD oral, N = 15",5 (33.3%) n (%)
same,TEAE: Back pain,"[1]; 75 mg QD oral, N = 15",0 (0%) n (%)
same,TEAE: Constipation,"[1]; 75 mg QD oral, N = 15",1 (6.7%) n (%)
same,TEAE: Diarrhea,"[1]; 75 mg QD oral, N = 15",0 (0%) n (%)
same,TEAE: Dizziness,"[1]; 75 mg QD oral, N = 15",0 (0%) n (%)
same,TEAE: Gastrointestinal disorders,"[1]; 75 mg QD oral, N = 15",1 (6.7%) n (%)
same,TEAE: Headache,"[1]; 75 mg QD oral, N = 15",0 (0%) n (%)
same,TEAE: Musculoskeletal disorders,"[1]; 75 mg QD oral, N = 15",2 (13.3%) n (%)
same,TEAE: Nervous system disorders,"[1]; 75 mg QD oral, N = 15",1 (6.7%) n (%)
same,deaths or treatment-emergent SAEs (TESAEs),[1]; 75 mg and 225 mg QD oral,No deaths or TESAEs
same,safety signals,[1]; 75 mg and 225 mg QD oral,No safety signals were identified
same,Subjects with any TEAE,"[1]; 225 mg QD oral, N = 17",10 (58.8%) n (%)
same,TEAE: Back pain,"[1]; 225 mg QD oral, N = 17",1 (5.9%) n (%)
same,TEAE: Constipation,"[1]; 225 mg QD oral, N = 17",2 (11.8%) n (%)
same,TEAE: Diarrhea,"[1]; 225 mg QD oral, N = 17",2 (11.8%) n (%)
same,TEAE: Dizziness,"[1]; 225 mg QD oral, N = 17",1 (5.9%) n (%)
same,TEAE: Gastrointestinal disorders,"[1]; 225 mg QD oral, N = 17",5 (29.4%) n (%)
same,TEAE: Headache,"[1]; 225 mg QD oral, N = 17",1 (5.9%) n (%)
same,TEAE: Musculoskeletal disorders,"[1]; 225 mg QD oral, N = 17",2 (11.8%) n (%)
same,TEAE: Nervous system disorders,"[1]; 225 mg QD oral, N = 17",2 (11.8%) n (%)
same,effective half-life of elimination (T1/2),[2],33.7 ± 11.1 h
same,"AST, Mean",[3]; [5],49.47 IU/L
same,"ALT, Mean",[3]; [5],60.53 IU/L
same,"AST, Mean",[3]; [6],39.42 IU/L
same,"ALT, Mean",[3]; [6],47.00 IU/L
same,"AST, Mean",[3]; [7],35.08 IU/L
same,"ALT, Mean",[3]; [7],42.50 IU/L
same,"AST, Mean",[3]; [8],41.45 IU/L
same,"ALT, Mean",[3]; [8],50.00 IU/L
same,"AST, Mean",[3]; [9],31.94 IU/L
same,"ALT, Mean",[3]; [9],36.06 IU/L
same,"AST, Mean",[3]; [10],32.82 IU/L
same,"ALT, Mean",[3]; [10],31.59 IU/L
same,"AST, Mean",[3]; [11],32.38 IU/L
same,"ALT, Mean",[3]; [11],30.56 IU/L
same,"AST, Mean",[3]; [12],31.38 IU/L
same,"C1M, Mean",[4]; [13],90185.71 pg/mL
same,"C6M, Mean",[4]; [13],25142.86 pg/mL
same,"PRO-C8, Mean",[4]; [5],4985.33 pg/mL
same,"Pro-C3, Mean",[4]; [13],23792.86 pg/mL
same,"C1M, Mean",[4]; [14],80125.00 pg/mL
same,"C6M, Mean",[4]; [14],25825.00 pg/mL
same,"PRO-C8, Mean",[4]; [6],4693.33 pg/mL
same,"Pro-C3, Mean",[4]; [14],22916.67 pg/mL
same,"C1M, Mean",[4]; [15],70490.91 pg/mL
same,"C6M, Mean",[4]; [15],23354.55 pg/mL
same,"PRO-C8, Mean",[4]; [7],4683.33 pg/mL
same,"Pro-C3, Mean",[4]; [15],22933.33 pg/mL
same,"C1M, Mean",[4]; [16],65309.09 pg/mL
same,"C6M, Mean",[4]; [16],23783.33 pg/mL
same,"PRO-C8, Mean",[4]; [8],4923.33 pg/mL
same,"PRO-C8, Mean",[4]; [17],4693.33 pg/mL
same,"C1M, Mean",[4]; [9],70262.50 pg/mL
same,"C6M, Mean",[4]; [9],31406.25 pg/mL
same,"Pro-C3, Mean",[4]; [17],24413.33 pg/mL
same,"PRO-C8, Mean",[4]; [18],4138.13 pg/mL
same,"C1M, Mean",[4]; [10],55843.75 pg/mL
same,"C6M, Mean",[4]; [10],29168.75 pg/mL
same,"Pro-C3, Mean",[4]; [18],22418.75 pg/mL
same,"PRO-C8, Mean",[4]; [19],4416.88 pg/mL
same,"C1M, Mean",[4]; [11],62100.00 pg/mL
same,"C6M, Mean",[4]; [11],31362.5 pg/mL
same,"Pro-C3, Mean",[4]; [19],24043.75 pg/mL
same,"PRO-C8, Mean","[4]; 225 mg QD oral x 28 days, Day 42 (after 14-day observation period), N = 15",4712.94 pg/mL
same,"C1M, Mean",[4]; [12],69850.00 pg/mL
same,"C6M, Mean",[4]; [12],33168.75 pg/mL
